Source: PubChem
ABHD5-PLIN5 inh: ABHD5-PLIN5 interaction inhibitors, primary screen, cell lysate, split luciferase complementation, luminescence; 360,000 tested, 0.78% active; Perilipin-5 (Homo sapiens) + 1-acylglycerol-3-phosphate O-acyltransferase ABHD5 (Homo …; inhibition, % at 4 µM; Split G. princeps luciferase complementation, 4 h;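 active = inhibition above the mean inhibition across every tested compound plus 3 SD, cut at about 22% in these data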
Target sequence (Q00G26 whole entry, looked up): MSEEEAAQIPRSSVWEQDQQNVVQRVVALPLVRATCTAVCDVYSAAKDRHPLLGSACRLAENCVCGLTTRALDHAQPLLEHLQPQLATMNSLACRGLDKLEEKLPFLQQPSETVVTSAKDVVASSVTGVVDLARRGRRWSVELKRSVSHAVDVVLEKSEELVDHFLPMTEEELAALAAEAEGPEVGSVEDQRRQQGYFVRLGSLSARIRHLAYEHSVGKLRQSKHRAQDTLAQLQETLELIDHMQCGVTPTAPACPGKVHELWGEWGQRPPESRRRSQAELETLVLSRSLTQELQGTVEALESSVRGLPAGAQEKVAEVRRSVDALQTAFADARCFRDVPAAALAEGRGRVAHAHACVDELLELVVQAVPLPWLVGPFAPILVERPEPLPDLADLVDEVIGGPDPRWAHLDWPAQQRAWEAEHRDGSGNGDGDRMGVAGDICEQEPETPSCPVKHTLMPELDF
Target sequence (Q8WTS1 whole entry, looked up): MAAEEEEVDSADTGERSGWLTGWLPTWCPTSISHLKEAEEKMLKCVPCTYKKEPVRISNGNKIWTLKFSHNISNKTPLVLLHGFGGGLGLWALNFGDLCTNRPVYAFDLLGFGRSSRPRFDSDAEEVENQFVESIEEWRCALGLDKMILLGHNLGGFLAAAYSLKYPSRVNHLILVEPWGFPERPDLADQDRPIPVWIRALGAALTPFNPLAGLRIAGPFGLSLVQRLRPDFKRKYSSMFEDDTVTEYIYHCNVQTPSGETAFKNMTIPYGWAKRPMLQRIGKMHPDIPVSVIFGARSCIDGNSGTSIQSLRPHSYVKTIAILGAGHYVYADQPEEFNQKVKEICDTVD
core dimer inh: inhibitors of HCV core protein dimerization, primary screen, biochemical, TR-FRET, high-throughput. inhibition, % at 5 µM. TR-FRET GST/Flag-core106 dimerization, 1536-well. 300,000 tested, 0.33% active;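 active = inhibition above the mean of all tested compounds plus 3 SD, set per screening campaign, cut at about 45% in these data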
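System: GST/Flag-tagged HCV core106 proteins. Incubation: compound-protein-antibody incubation 4 h at 22.5 °C. Technique: HTRF with 340 nm excitation, 617/671 nm emission. Medium: KF-containing HEPES buffer, pH 7.45, DTT, CHAPS, BSA. Read-out: inhibition (%) from 671 over 617 nm ratio. Also added: Eu(K)-anti-GST 90 ng/mL plus XL665-anti-Flag 1 µg/mL.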
NadD block: inhibitors of S. aureus NadD, primary screen, biochemical, colorimetric, uHTS. Nicotinate-nucleotide adenylyltransferase NadD (Staphylococcus aureus N315). purified NadD enzyme, colorimetric absorbance read-out. inhibition, % at 20 µM. 360,000 tested, 0.78% active. AID 602399, 2012; in the data active = inhibition above about 26%
rCAG RNA binder: binders of r(CAG) RNA repeats, primary screen, biochemical, fluorescence; r(CAG) RNA repeat, TO-PRO-1 dye displacement fluorescence; inhibition, % at 3 µM; 370,000 tested, 1.3% active;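 active = inhibition above the plate cutoff, the mean of all test compounds on that plate plus 3 SD, cut at about 35% in these data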;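 note: higher means more dye released from RNA so lower well fluorescence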
rCAG bind conf: small molecules binding CAG repeat RNA – biochemical, fluorescence, confirmation. r(CAG) RNA repeat, TO-PRO-1 dye displacement fluorescence. 4,300 tested, 70% active. inhibition, % at 3 µM. shares compounds with rCAG RNA binder. AID 652065, 2013;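 active = inhibition above a per-plate cutoff, the mean inhibition of sample wells plus 3 SD, cut at about 35% in these data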;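 note: loss of TO-PRO-1 fluorescence as compound displaces dye from 1x1 AA loop RNA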
DNA CAG counter: displacement of TO-PRO-1 from CAG DNA duplex, counter-screen for rCAG RNA repeat binder project, biochemical, fluorescence, TO-PRO-1 dye, d(CAG) DNA oligo; shares compounds with rCAG RNA binder; d(CAG) DNA oligo TO-PRO-1 dye displacement; inhibition, % at 3 µM; 4,300 tested, 94% active;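 active = inhibition above its plate's cutoff, the mean test-well inhibition plus 3 SD, cut at about 4.8% in these data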;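 note: hits displace the dye from DNA and so lower well fluorescence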
DNA CAG DR: inhibitors of DNA CAG/GTC TO-PRO-1 complex, dose response, counter-screen for rCAG RNA repeat binder project, biochemical, fluorescence, TO-PRO-1 dye. shares compounds with rCAG RNA binder. DNA CAG/GTC duplex TO-PRO-1 dye displacement fluorescence. IC50, µM. 250 tested, 20% active. AID 686960, 2013; in the data active = IC50 below about 10 µM
A number is an active result; – = inactive; · = no result shown. In the library only some 2.6% were active in any assay of this set; here they are far more common.

SMILES | ABHD5-PLIN5 inh | core dimer inh | NadD block | rCAG RNA binder | rCAG bind conf | DNA CAG counter | others
CCSCCCn1[nH]c2ccccc2c1=O | – | · | – | – | · | ·
CCOC(=O)c1ccc2c(c1)C1C=CCC1C(C(=O)OCC)N2 (configuration not stated) | – | 55 | – | 47 | 35 | 17
COc1ccc(C(C)(O)c2nc(-c3ccc(N(C)C)cc3)cs2)cc1 (configuration not stated) | – | · | – | – | · | ·
COC(=O)c1ccc(CSc2nc3scc(-c4cccs4)c3c(=O)[nH]2)o1 | – | – | 34 | 35 | – | 14
Cc1cc(C)c2nc(N3C(=O)C(O)=C(C(=O)c4ccco4)C3c3cccc(O)c3)sc2c1 (configuration not stated) | – | · | – | 85 | 81 | 49
Cc1ccc(-c2nc3c(Cl)cc(Cl)cc3c(=O)n2O)cc1 | – | – | – | 58 | – | –
CCOc1cc(/C=N/NC(=O)Cc2ccc(C(F)(F)F)cc2[N+](=O)[O-])c(Br)cc1OC | – | – | – | – | · | ·
CCCSC1=N/C(=C\c2ccc([N+](=O)[O-])o2)C(=O)S1 | – | · | – | 40 | 47 | 20 | DNA CAG DR=–
O=S(=O)(c1ccc(F)cc1)n1c(CN2CCOCC2)nc2ccccc21 | · | · | · | – | · | ·
O=C(Nc1cccc(S(=O)(=O)N2CCOCC2)c1)c1ccc2ccccc2n1 | – | – | – | – | · | ·
O=C(NNC(=O)c1ccccc1O)c1ccc(Cl)c(S(=O)(=O)N2CCc3ccccc32)c1 | – | – | – | 48 | 52 | 19
CCOC(=O)c1c(NC(=O)/C=C\C(=O)O)sc(C)c1-c1ccccc1 | – | – | – | – | · | ·
CC(=O)NC(=S)Nc1ccc(NC(=S)NC(=O)/C=C/c2ccco2)cc1 | – | – | – | – | · | ·
O=c1c2c3c(sc2n(CCN2CCCCC2)c(=O)n1Cc1ccco1)CCCCC3 | – | – | – | – | · | ·
O=C(O)c1cc(N/N=C2/CC(c3ccccc3)Oc3ccccc32)ccc1Cl (configuration not stated) | – | – | – | 46 | 62 | 22
O=C1/C(=C/C=C/c2ccco2)SC(=S)N1c1ccc(O)cc1 | – | 74 | – | 74 | 77 | 46
O=C(Nn1c(O)c(C=C2N=c3ccccc3=N2)sc1=S)c1cccc(Cl)c1 | – | – | – | 73 | 43 | 15
O=C(CSc1nnc(SCc2cccc3ccccc23)s1)Nc1ccc(S(=O)(=O)Nc2nccs2)cc1 | · | · | · | 80 | 77 | 43
Cc1ccc(S(=O)(=O)Nc2ccc(-c3nc4ccc(C)cc4s3)cc2)cc1 | – | – | – | 35 | – | 12
Nc1c(C(=O)Nc2ccc(F)cc2)sc2nc(-c3ccco3)ccc12 | – | – | – | 35 | 55 | 26
Cc1cc(N2C(=O)C(O)=C(C(=O)c3ccco3)C2c2ccc(O)cc2)no1 (configuration not stated) | – | – | – | – | · | ·
COc1ccc(-n2nc(C)cc2Nc2ccccc2C(=O)O)cc1 | – | – | – | – | · | ·
Cc1[nH]n(-c2ccccc2)c(=O)c1C(c1cccc([N+](=O)[O-])c1O)c1c(C)[nH]n(-c2ccccc2)c1=O | – | – | – | 79 | 46 | 13
COc1ccc(-c2csc(NC(=O)CSc3nc4ccccc4c(=O)[nH]3)n2)cc1 | – | – | – | 38 | 57 | 22
CCC(Sc1nc2ccsc2c(=O)n1Cc1ccc(C(=O)O)cc1)C(=O)Nc1cccc(OC)c1 (configuration not stated) | – | · | – | 46 | 36 | 11
SMILES | ABHD5-PLIN5 inh | core dimer inh | NadD block | rCAG RNA binder | rCAG bind conf | DNA CAG counter | others
COc1cccc([C@@H](NC(=O)C(F)(F)F)[C@@H]2CCCC=C2c2ccccc2)c1 | · | · | · | – | · | ·
Cc1ccc(S(=O)(=O)Nc2nc(C)c(C(=O)N/N=C/c3ccccc3)s2)cc1 | – | – | – | 80 | 70 | 24 | DNA CAG DR=–
COc1ccc(CC(N)c2csc(NC(=O)c3cc(C(C)(C)C)nn3Cc3ccccc3)n2)cc1 (configuration not stated) | – | · | – | – | · | ·
C[C@H](CO)N1C[C@H](C)[C@@H](CN(C)C(=O)Cc2ccccc2)OCc2cn(nn2)CCCC1=O | · | · | · | – | · | ·
CCC(NC(=O)c1ccc2c(ccn2Cc2cccc(-c3ccccc3C(=O)O)c2)c1)c1ccccc1 (configuration not stated) | · | · | · | 49 | 48 | 18
O=C(O)CN1C(=O)/C(=C\c2cccc(OCc3ccc(Cl)cc3Cl)c2)SC1=S | – | · | 30 | 79 | 85 | 58
Cc1cc(NC(=S)N(Cc2ccc(Br)cc2)Cc2ccc(C(=O)O)cc2)ccc1Cl | – | – | – | 75 | 82 | 48
Cc1ccc(/C=C/C(=O)N2CCN(S(=O)(=O)/C=C/c3ccccc3)CC2)o1 | – | – | – | – | · | ·
Cc1ccc2nc(-c3ccc(NS(=O)(=O)c4c(C)n(C)c(=O)n(C)c4=O)cc3)sc2c1 | – | – | – | – | · | ·
O=C(O)c1oc2ccccc2c1CSc1ccc(Cl)cc1 | – | – | – | 40 | – | –
COC(=O)[C@H](CC(C)C)N(CCc1cn(Cc2ccc(C)cc2)nn1)S(=O)(=O)c1ccccc1Br | · | · | · | – | · | ·
O=C1C=CC(=O)c2c(O)c(CO)c(CO)c(O)c21 | – | · | 77 | 83 | 86 | 68
Cc1ccc(Cn2cc(COC(=O)N3CCOCC3)nn2)cc1 | · | · | · | – | · | ·
Cc1ccc(N/N=C(/Sc2nnnn2-c2ccccc2)C(=O)c2ccccc2)cc1 | – | – | – | 68 | 53 | 21 | DNA CAG DR=–
O=c1[nH]n2c(=O)c3c([nH]c2c1N=Nc1cccc(Cl)c1)CCCC3 | – | – | – | 75 | 85 | 48
CC(=O)OC(C(=O)Nc1nncs1)c1ccccc1 (configuration not stated) | – | · | – | – | · | ·
CCOC(=O)c1ccc(NC(=O)CC2S/C(=N/N=C3/NC(=O)CS3)NC2=O)cc1 (configuration not stated) | – | – | – | – | · | ·
O=C(O)c1ccc(N/N=C/c2cn(Cc3ccccc3F)c3ccccc23)cc1 | – | – | – | 78 | 81 | 45
Cc1cccc(-c2nnc(SCC(=O)Nc3ccc(OCc4ccccc4)cc3)n2Cc2ccco2)c1 | · | · | · | – | · | ·
COc1ccc(CN2C(=O)CSCC2(C)C(=O)NCc2ccccc2)cc1 (configuration not stated) | – | · | · | – | · | ·
